Activity calls are given as the source filed them. The calls are words filed in the database; no cut-off is given here.
Legend:
[1] = Metabolic stability in human liver microsomes assessed as compound remaining at 1 uM after 30 mins; type: ADME, microsome; conditions: read-out: Stability
[2] = Growth inhibition of parental mouse BA/F3 cells after 72 hrs by celltiter-glo assay; type: cell-based, BaF3
[3] = target: Activated CDC42 kinase 1 (Mus musculus) (UniProt O54967); experiment: Inhibition of ACK1 in mouse BA/F3 cells harboring NRAS-G12D mutant assessed as reduction in AKT phosphorylation at S473 at 1 uM after 2 hrs by Western blot analysis; type: cell-based
How it was run: (§1)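 Ba/F3-NRAS-G12D or OCI-AML3 cells exposed 2 h to compounds (1 µM, or a dose series in OCI-AML3); phospho-p70S6K1, phospho-AKT S473, phospho-JNK and phospho-p38 assessed by western blot, actin as loading control.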

[4] = target: CYP3A4 (Homo sapiens, UniProt P08684); experiment: Inhibition of CYP3A4 (unknown origin) assessed as activity remaining at 10 uM relative to control; type: ADME; conditions: read-out: Activity
[5] = target: CYP2D6 (Homo sapiens, UniProt P10635); experiment: Inhibition of CYP2D6 (unknown origin) assessed as activity remaining at 10 uM relative to control; type: ADME; conditions: read-out: Activity
[6] = target: T1, Mitogen-activated protein kinase kinase kinase kinase 2 (Mus musculus) (UniProt Q61161); experiment: Inhibition of GCK in mouse BA/F3 cells harboring NRAS-G12D mutant assessed as reduction in JNK phosphorylation at T183/Y185 at 1 uM after 2 hrs by Western blot analysis; type: cell-based; how it was run: as §1
T1 sequence (whole entry): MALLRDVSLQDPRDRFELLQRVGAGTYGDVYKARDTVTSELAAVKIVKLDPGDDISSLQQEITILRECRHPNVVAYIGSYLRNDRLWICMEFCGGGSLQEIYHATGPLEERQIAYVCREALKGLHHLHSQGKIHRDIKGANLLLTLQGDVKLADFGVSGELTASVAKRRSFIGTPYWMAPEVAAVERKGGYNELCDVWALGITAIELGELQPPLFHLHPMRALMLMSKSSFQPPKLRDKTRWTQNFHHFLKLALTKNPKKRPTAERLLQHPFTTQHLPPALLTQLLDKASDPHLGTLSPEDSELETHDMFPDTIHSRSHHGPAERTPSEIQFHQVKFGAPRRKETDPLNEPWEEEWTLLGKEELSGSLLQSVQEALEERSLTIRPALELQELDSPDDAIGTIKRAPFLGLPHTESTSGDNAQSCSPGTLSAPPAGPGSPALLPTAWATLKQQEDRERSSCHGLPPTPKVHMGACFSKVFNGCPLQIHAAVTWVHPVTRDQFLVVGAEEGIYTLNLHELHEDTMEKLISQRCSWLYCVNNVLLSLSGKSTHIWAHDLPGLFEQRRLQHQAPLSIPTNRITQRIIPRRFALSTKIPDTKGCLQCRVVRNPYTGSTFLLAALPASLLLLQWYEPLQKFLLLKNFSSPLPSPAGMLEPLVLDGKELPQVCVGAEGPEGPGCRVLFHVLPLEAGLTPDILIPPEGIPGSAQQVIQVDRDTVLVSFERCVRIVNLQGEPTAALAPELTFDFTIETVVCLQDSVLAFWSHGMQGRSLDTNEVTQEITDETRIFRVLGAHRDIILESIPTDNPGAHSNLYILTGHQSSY

[7] = target: T2, Activated CDC42 kinase 1 (Homo sapiens, UniProt Q07912); experiment: Inhibition of ACK1 in human OCI-AML3 cells harboring NRAS Q61L mutant assessed as reduction in AKT phosphorylation at S473 at 1 uM after 2 hrs by Western blot analysis; type: cell-based; how it was run: as §1
[8] = Metabolic stability in rat liver microsomes assessed as compound remaining at 1 uM after 30 mins; type: ADME, microsome; conditions: read-out: Stability
[9] = tested on: OCI-AML-3; experiment: Growth inhibition of human OCI-AML3 cells harboring NRAS-Q61L mutant after 72 hrs by celltiter-glo assay; type: functional; conditions: OCI-AML-3, 72 h
[10] = target: CYP2C9 (Homo sapiens, UniProt P11712); experiment: Inhibition of CYP2C9 (unknown origin) assessed as activity remaining at 10 uM relative to control; type: ADME; conditions: read-out: Activity
[11] = tested on: OCI-AML-3; experiment: Growth inhibition of ACK1/GCK knockdown human OCI-AML3 cells harboring NRAS-Q61L mutant at 0.2 uM after 72 hrs by celltiter-glo assay; type: functional, cell-based
[12] = organism: Mus musculus; experiment: Inhibition of ACK1/GCK in mouse BA/F3 cells assessed as reduction in NRAS-G12D mutant-mediated cell proliferation after 72 hrs by celltiter-glo assay; type: cell-based
[13] = tested on: OCI-AML-3; experiment: Inhibition of anchorage-independent cell growth in human OCI-AML3 cells harboring NRAS Q61L mutant assessed as reduction in colony size at 0.1 to 1 uM after 14 days by iodonitrotetrazolium chloride staining-based soft agar assay; type: functional
How it was run: (§2)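 OCI-AML3 cells embedded in 0.7% low-melting agar, incubated 2 weeks with compound at 0.1 or 1 µM; colony number and colony size per well measured by automated image analysis; n = 3 per condition, SD, one-way ANOVA.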

[14] = tested on: OCI-AML-3; experiment: Induction of apoptosis in human OCI-AML3 cells harboring NRAS Q61L mutant assessed as increase in cleaved PARP levels at 1 uM after 24 hrs by Western blot analysis; type: functional, cell-based
How it was run: (§3)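 Cells treated 24 h with indicated concentrations (1 µM; 5 µM also used in Ba/F3-NRAS-G12D); cleaved PARP, cleaved caspase 3, bcl-2 and MCL1 detected by western blot with actin as loading control.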

[15] = tested on: OCI-AML-3; experiment: Inhibition of anchorage-independent cell growth in human OCI-AML3 cells harboring NRAS Q61L mutant assessed as reduction in colony number at 0.1 to 1 uM after 14 days by iodonitrotetrazolium chloride staining-based soft agar assay; type: functional; how it was run: as §2
[16] = tested on: OCI-AML-3; experiment: Induction of apoptosis in human OCI-AML3 cells harboring NRAS Q61L mutant assessed as decrease in mcl1 levels at 1 uM after 24 hrs by Western blot analysis; type: functional, cell-based; how it was run: as §3
[17] = target: T2, Activated CDC42 kinase 1; experiment: Inhibition of ACK1 in human OCI-AML3 cells harboring NRAS Q61L mutant assessed as reduction in AKT phosphorylation at S473 after 2 hrs by Western blot analysis; type: cell-based; how it was run: as §1

Chain of CYP3A4 (P08684 whole entry): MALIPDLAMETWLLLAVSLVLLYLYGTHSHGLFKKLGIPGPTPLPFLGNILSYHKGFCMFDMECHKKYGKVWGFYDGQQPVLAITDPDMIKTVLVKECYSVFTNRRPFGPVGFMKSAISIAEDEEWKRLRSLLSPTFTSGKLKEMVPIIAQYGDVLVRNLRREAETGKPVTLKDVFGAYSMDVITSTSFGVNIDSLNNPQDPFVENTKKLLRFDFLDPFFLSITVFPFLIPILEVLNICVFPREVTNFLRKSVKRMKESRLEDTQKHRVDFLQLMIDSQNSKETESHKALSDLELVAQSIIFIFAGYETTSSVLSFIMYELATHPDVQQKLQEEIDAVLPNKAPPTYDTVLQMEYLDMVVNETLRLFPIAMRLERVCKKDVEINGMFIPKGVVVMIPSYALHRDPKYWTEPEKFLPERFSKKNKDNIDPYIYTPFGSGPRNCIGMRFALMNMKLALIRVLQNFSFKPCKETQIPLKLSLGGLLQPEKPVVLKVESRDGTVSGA
Chain of CYP2D6 (P10635 whole entry): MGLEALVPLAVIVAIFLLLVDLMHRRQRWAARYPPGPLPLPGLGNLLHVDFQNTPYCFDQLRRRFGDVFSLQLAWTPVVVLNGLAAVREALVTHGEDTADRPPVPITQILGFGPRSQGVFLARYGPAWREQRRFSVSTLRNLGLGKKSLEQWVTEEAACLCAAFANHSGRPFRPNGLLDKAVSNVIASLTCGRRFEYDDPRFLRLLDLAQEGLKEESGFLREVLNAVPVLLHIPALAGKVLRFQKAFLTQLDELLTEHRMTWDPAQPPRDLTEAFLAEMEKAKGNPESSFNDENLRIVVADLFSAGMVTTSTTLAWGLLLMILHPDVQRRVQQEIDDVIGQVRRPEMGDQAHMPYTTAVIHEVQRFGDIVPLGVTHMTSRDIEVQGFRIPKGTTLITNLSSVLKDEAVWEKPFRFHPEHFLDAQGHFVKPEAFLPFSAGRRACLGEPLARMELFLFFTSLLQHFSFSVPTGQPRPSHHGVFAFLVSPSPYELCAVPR
Chain of CYP2C9 (P11712 whole entry): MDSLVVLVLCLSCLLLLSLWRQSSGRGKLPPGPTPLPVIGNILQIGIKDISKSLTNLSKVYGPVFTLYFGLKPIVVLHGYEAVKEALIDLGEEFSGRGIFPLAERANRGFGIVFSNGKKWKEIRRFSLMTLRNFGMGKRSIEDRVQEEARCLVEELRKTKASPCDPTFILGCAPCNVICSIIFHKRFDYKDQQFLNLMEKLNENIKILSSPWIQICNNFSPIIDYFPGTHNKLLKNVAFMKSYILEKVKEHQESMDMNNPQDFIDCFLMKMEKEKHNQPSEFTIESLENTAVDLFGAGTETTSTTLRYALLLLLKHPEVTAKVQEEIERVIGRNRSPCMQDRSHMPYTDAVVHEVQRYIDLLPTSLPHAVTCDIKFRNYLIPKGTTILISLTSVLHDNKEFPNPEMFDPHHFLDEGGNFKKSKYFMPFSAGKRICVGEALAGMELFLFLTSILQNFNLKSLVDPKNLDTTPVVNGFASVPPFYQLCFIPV
T2 sequence (Q07912 whole entry, looked up): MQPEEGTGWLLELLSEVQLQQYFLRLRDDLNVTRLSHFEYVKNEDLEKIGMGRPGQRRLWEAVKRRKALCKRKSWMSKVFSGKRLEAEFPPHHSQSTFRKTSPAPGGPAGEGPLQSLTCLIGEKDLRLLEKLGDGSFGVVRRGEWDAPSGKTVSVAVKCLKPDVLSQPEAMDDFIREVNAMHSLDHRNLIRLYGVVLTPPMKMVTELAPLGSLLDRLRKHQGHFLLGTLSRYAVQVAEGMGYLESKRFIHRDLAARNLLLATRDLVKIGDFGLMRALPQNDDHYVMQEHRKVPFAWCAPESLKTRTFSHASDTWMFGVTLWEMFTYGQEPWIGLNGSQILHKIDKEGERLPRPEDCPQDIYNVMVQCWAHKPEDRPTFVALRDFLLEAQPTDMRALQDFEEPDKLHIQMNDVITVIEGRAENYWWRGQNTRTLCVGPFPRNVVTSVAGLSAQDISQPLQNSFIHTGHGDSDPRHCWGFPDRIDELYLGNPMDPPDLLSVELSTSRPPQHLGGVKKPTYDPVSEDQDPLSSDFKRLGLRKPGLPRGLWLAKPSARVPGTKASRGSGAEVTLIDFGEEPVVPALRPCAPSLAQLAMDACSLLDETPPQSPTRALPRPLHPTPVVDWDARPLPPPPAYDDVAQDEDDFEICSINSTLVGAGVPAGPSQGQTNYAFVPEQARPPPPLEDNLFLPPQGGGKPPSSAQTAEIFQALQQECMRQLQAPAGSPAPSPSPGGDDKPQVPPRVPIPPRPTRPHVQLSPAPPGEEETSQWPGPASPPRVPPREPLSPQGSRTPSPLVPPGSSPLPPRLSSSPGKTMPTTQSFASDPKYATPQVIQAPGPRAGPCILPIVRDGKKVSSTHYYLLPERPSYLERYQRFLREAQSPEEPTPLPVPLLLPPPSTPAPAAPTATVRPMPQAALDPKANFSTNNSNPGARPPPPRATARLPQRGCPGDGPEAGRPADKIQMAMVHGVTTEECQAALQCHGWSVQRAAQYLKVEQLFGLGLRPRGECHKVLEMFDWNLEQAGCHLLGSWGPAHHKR
Chain of Activated CDC42 kinase 1 (Mus musculus) (O54967 whole entry): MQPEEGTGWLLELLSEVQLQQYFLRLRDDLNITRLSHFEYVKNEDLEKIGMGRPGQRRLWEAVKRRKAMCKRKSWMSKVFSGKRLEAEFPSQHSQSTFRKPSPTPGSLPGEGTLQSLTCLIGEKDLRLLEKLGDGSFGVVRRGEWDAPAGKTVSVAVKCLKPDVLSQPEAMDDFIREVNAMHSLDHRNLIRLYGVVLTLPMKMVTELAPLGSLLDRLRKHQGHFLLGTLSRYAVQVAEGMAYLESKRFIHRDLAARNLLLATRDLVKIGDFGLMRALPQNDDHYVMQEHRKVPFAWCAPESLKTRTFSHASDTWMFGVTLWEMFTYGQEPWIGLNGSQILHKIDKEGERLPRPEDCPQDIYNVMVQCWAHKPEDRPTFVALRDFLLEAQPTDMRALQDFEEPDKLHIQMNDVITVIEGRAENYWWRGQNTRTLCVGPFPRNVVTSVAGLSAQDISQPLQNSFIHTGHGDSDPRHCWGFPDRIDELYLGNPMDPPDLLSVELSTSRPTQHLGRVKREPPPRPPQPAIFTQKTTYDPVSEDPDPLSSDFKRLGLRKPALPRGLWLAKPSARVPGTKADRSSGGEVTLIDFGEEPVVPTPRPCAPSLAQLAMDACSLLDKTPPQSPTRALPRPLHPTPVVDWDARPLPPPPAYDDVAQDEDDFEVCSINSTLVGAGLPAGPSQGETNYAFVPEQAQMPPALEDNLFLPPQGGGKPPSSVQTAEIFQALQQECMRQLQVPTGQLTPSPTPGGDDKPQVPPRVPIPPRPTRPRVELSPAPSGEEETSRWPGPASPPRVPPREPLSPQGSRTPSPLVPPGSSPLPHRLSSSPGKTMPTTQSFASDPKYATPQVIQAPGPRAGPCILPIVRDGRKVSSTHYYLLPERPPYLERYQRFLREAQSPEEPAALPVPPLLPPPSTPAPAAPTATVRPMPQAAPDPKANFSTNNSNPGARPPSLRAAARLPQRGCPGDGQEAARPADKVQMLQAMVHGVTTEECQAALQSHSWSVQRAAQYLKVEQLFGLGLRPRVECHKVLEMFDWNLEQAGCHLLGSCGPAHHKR

Row | SMILES | remaining at 0.5 h, 1 µM [1] | GI50 at 72 h [2] | reduction in AKT S473 phosphorylation (qualitative) [3] | activity at 10 µM [4] | activity at 10 µM [5] | reduction in JNK phosphorylation (active/inactive call) [6] | reduction in AKT S473 phosphorylation (qualitative) [7] | remaining at 0.5 h, 1 µM [8] | GI50 [9] | activity at 10 µM [10] | growth inhibition (GI) [11] | GI50 [12] | growth inhibition (GI) [13] | Activity [14] | growth inhibition (GI) [15] | Activity [16] | inhibition [17]
1 | Cc1cc(Nc2ncc3c(n2)N(C)C(=O)N(c2cc(NC(=O)c4cccc(C(F)(F)F)c4)ccc2C)C3)n(C)n1 | 69.2% | 2.06 µM | Active | > 100% | 72% | Active | Active | 82.3% | 0.208 µM | 38.3% | Active | 0.129 µM | – | – | – | – | –
2 | Cc1ccc(NC(=O)c2cccc(C(F)(F)F)c2)cc1N1Cc2cnc(N)nc2N(C)C1=O | 84.4% | 2.11 µM | Active | > 100% | 82.2% | Active | Active | 81.3% | 0.466 µM | 68.1% | – | 0.223 µM | Active | Active | Active | Active | Dose-dependent effect
3 | Cc1ccc(Nc2ncc3c(n2)N(C)C(=O)N(c2cc(NC(=O)c4ccc(CN5CCC(N(C)C)C5)c(C(F)(F)F)c4)ccc2C)C3)cn1 (configuration not stated) | 57.5% | 0.636 µM | Active | 21.6% | 4.9% | Active | Active | 76.5% | 0.037 µM | 55.1% | – | 0.023 µM | Active | – | Active | – | –
4 | CC(=O)N1CCN(c2ccc(Nc3ncc4c(n3)N(C)C(=O)N(c3cc(NC(=O)c5cccc(C(F)(F)F)c5)ccc3C)C4)cn2)CC1 | 47.3% | 0.402 µM | – | 88.5% | 83.1% | – | – | 75.4% | 0.179 µM | 15.6% | Active | 0.059 µM | Active | Active | Active | Active | Dose-dependent effect
5 | CCN1CCN(C(=O)c2ccc(Nc3ncc4c(n3)N(C)C(=O)N(c3cc(NC(=O)c5cccc(C(F)(F)F)c5)ccc3C)C4)cn2)CC1 | 24.6% | 0.728 µM | Active | 94.2% | 32.8% | Active | Active | 38.3% | 0.122 µM | 29% | Active | 0.107 µM | – | – | – | – | –

— ChEMBL document CHEMBL4196175, “First SAR Study for Overriding NRAS Mutant Driven Acute Myeloid Leukemia” (J Med Chem, 2018)
